Reference: ChEMBL document CHEMBL4145631, “Riluzole-Triazole Hybrids as Novel Chemical Probes for Neuroprotection in Amyotrophic Lateral Sclerosis” (ACS Med Chem Lett, 2018)
The source made the active and inactive calls. No rule for the calls is given here.

Tests used:
Cortical neurone [1] = test: Neuroprotective activity against kainate-induced cell death in mouse primary cortical neurons by caspase activation method; type: functional, cell-based
Cortical neurone [2] = test: Neuroprotective activity against kainate-induced cell damage in mouse primary cortical neurons assessed as reversal of kainate-induced reduction in calcium flux by fura-2-AM dye based fluorescence assay; type: functional
Summary of the method: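 Mouse primary cortical neurons loaded with fura-2AM for 45 min, washed, then depolarized with 10 mM KCl to drive Ca2+ entry through voltage-gated calcium channels. Flux read on a plate-based system.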

Cortical neurone [3] = test: Neuroprotective activity against kainate-induced cell death in mouse primary cortical neurons by cell counting method; type: functional, cell-based
Cortical neurone [4] = test: Neuroprotective activity against kainate-induced cell death in mouse primary cortical neurons by MTT assay; type: functional, cell-based
Mus musculus [5] = species on record: Mus musculus; test: Neuroprotective activity against kainate-induced cell death in mouse primary motor neurons by MTT assay; type: functional
Mus musculus [6] = species on record: Mus musculus; test: Neuroprotective activity against kainate-induced cell death in mouse primary motor neurons by cell counting method; type: functional
Mus musculus [7] = species on record: Mus musculus; test: Neuroprotective activity against kainate-induced cell death in mouse primary motor neurons by caspase activation method; type: functional
Cortical neurone [8] = test: Neuroprotective activity against kainate-induced cell damage in mouse primary cortical neurons assessed as reduction in kainate-induced neurofilament loss by measuring increase in MAPK level at 1 uM pretreated followed by kainate challenge measured after 18 hrs by fluorescence assay; type: functional, cell-based; conditions: in the assay text read “MAP2” for “MAPK”
Summary of the method: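 Mouse primary cortical neurons cultured as previously described; dendritic processes stained with anti-MAP2 antibody. Cell-profile perimeter measured by image analysis, each condition normalized to kainate-only.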

Row | SMILES | Activity (Cortical neurone [1]) | Activity (Cortical neurone [2]) | Activity (Cortical neurone [3]) | Activity (Cortical neurone [4]) | Activity (Mus musculus [5]) | Activity (Mus musculus [6]) | Activity (Mus musculus [7]) | Activity (Cortical neurone [8])
1 | N=c1sc2cc(OC(F)(F)F)ccc2n1CCn1cc(-c2ccccc2F)nn1 | inactive | Active | inactive | inactive | inactive | inactive | inactive | inactive
2 | N=c1sc2cc(OC(F)(F)F)ccc2n1CCn1cc(-c2cccc(F)c2)nn1 | inactive | Active | inactive | inactive | inactive | inactive | inactive | inactive
3 | CCCCCCc1ccc(-c2cn(CCn3c(=N)sc4cc(OC(F)(F)F)ccc43)nn2)cc1 | inactive | Active | inactive | inactive | inactive | inactive | inactive | inactive
4 | N=c1sc2cc(OC(F)(F)F)ccc2n1CCn1cc(-c2cccc(Cl)c2)nn1 | inactive | Active | inactive | inactive | inactive | inactive | inactive | inactive
5 | N=c1sc2cc(OC(F)(F)F)ccc2n1CCn1cc(-c2ccccc2N)nn1 | inactive | Active | inactive | inactive | inactive | inactive | inactive | Active
6 | N=c1sc2cc(OC(F)(F)F)ccc2n1CCn1cc(-c2ccc(N)cc2)nn1 | inactive | Active | inactive | inactive | inactive | inactive | inactive | inactive
7 | N=c1sc2cc(OC(F)(F)F)ccc2n1CCn1cc(C2CCCCC2)nn1 | inactive | Active | inactive | inactive | inactive | inactive | inactive | inactive
8 | CCCCc1ccc(-c2cn(CCn3c(=N)sc4cc(OC(F)(F)F)ccc43)nn2)cc1 | inactive | Active | inactive | inactive | inactive | inactive | inactive | inactive
9 | N=c1sc2cc(OC(F)(F)F)ccc2n1CCn1cc(-c2ccc(C(F)(F)F)cc2)nn1 | inactive | Active | inactive | inactive | inactive | inactive | inactive | inactive
10 | N=c1sc2cc(OC(F)(F)F)ccc2n1CCn1cc(-c2ccc([N+](=O)[O-])cc2)nn1 | inactive | Active | inactive | inactive | inactive | inactive | inactive | inactive
11 | N=c1sc2cc(OC(F)(F)F)ccc2n1CCn1cc(Cc2ccccc2)nn1 | inactive | Active | inactive | inactive | inactive | inactive | inactive | inactive
12 | N=c1sc2cc(OC(F)(F)F)ccc2n1CCn1cc(-c2cccc(N)c2)nn1 | inactive | Active | inactive | inactive | inactive | inactive | inactive | inactive
13 | N=c1sc2cc(OC(F)(F)F)ccc2n1CCn1cc(-c2cccc(C(F)(F)F)c2)nn1 | inactive | Active | inactive | inactive | inactive | inactive | inactive | inactive
14 | N=c1sc2cc(OC(F)(F)F)ccc2n1CCn1cc(-c2cccs2)nn1 | inactive | Active | inactive | inactive | inactive | inactive | inactive | Active
15 | Cc1cccc(-c2cn(CCn3c(=N)sc4cc(OC(F)(F)F)ccc43)nn2)c1 | inactive | Active | inactive | inactive | inactive | inactive | inactive | inactive
16 | COc1ccc(-c2cn(CCn3c(=N)sc4cc(OC(F)(F)F)ccc43)nn2)cc1 | inactive | Active | inactive | inactive | inactive | inactive | inactive | inactive
17 | CC(C)Cc1cn(CCn2c(=N)sc3cc(OC(F)(F)F)ccc32)nn1 | inactive | Active | inactive | inactive | inactive | inactive | inactive | inactive
18 | CCCc1ccc(-c2cn(CCn3c(=N)sc4cc(OC(F)(F)F)ccc43)nn2)cc1 | inactive | Active | inactive | inactive | inactive | inactive | inactive | inactive
19 | N=c1sc2cc(OC(F)(F)F)ccc2n1CCn1cc(-c2ccccc2C(F)(F)F)nn1 | inactive | Active | inactive | inactive | inactive | inactive | inactive | inactive
20 | N=c1sc2cc(OC(F)(F)F)ccc2n1CCn1cc(C2CCCC2)nn1 | inactive | Active | inactive | inactive | inactive | inactive | inactive | inactive
21 | N=c1sc2cc(OC(F)(F)F)ccc2n1CCn1cc(C2CC2)nn1 | inactive | Active | inactive | inactive | inactive | inactive | inactive | inactive
22 | CC(C)(C)c1cn(CCn2c(=N)sc3cc(OC(F)(F)F)ccc32)nn1 | inactive | Active | inactive | inactive | inactive | inactive | inactive | inactive
